Data taken from publication PMC7104417 (ACS chemical neuroscience, 2020).
Several values for one entry are separate records, joined by “and”; a condition that tells them apart may be missing. Equal values may be shown once. Read-outs that look alike come from different tables or passages of the source.

Legend:
[1] = molecular target: T1, human M1R (Homo sapiens, UniProt P11229); format: binding; settings: for Displacement of radioligand at M1Rs at highest concentration: 100 μM
T1 sequence (P11229 1-460): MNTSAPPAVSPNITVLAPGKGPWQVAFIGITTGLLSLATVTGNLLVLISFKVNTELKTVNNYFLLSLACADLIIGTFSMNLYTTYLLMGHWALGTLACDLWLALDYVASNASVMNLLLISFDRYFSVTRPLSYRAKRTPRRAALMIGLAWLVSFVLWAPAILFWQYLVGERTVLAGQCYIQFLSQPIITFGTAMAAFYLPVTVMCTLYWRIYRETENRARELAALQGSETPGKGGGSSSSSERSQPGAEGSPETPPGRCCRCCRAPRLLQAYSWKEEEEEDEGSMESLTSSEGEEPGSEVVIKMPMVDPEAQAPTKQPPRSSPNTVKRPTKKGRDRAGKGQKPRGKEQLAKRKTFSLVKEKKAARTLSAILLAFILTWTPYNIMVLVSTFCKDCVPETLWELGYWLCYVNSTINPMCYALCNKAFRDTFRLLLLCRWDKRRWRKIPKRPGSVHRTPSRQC

[2] = cited from earlier work
[3] = molecular target: T2, human M2R (Homo sapiens, UniProt P08172); assay: M2R cAMP signaling; format: cell-based
T2 sequence (P08172 1-466): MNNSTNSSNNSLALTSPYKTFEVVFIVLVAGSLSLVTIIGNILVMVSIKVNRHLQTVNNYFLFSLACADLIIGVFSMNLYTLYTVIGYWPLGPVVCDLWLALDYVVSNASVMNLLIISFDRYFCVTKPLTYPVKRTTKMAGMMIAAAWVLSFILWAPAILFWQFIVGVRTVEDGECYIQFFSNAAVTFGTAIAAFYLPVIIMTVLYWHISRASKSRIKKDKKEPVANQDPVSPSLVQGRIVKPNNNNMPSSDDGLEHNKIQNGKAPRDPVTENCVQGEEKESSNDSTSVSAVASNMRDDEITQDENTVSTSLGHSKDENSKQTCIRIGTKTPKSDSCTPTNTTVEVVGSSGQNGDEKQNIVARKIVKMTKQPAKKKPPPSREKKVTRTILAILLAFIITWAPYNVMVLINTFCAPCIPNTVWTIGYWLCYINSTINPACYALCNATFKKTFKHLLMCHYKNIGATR

[4] = molecular target: T2, human M2R; assay: M2R β-arrestin recruitment; format: cell-based
[5] = molecular target: T3, human M1Rs (Homo sapiens, UniProt P11229); assay: M1R phosphoinositide hydrolysis; format: cell-based
T3 sequence (P11229 1-460): T1 sequence (P11229 1-460)

[6] = molecular target: T2, human M2R; assay: [3H]scopolamine radioligand competition binding at M2R; settings: for Ki: read-out: Ki at M2Rs; for Ki / Displacement of radioligand at M2Rs at highest concentration: full dose-response competition binding; for Displacement of radioligand at M2Rs at highest concentration: 100 μM
[7] = cited from earlier work; remark: listed apart in the source
[8] = tested on: DAT; settings: cited from earlier work
[9] = tested on: NET; settings: cited from earlier work
[10] = tested on: human M1Rs, M2Rs, M3Rs, M4Rs, and M5Rs; assay: Initial [3H]scopolamine displacement screen at each of the five MR subtypes; format: binding; settings: screened at 1 and 10 μM
Outline: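 HEK293 cells (passage <20), lipid-transfected with human M1–M5 receptor cDNA; membranes harvested ~48 h later and stored at -80 °C. […] Filtered on GF/B, washed with ice-cold 50 mM Tris pH 7.4, scintillation counted. Affinities estimated from these two concentrations; N=2.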

[11] = α-PVP confirmed as only stimulant responsible for intoxication; cited from earlier work
[12] = molecular target: T1, human M1R; settings: cited from earlier work
[13] = full dose-response competition binding

SMILES: CCCC(C(=O)c1ccc2c(c1)OCO2)N1CCCC1 (stereo not shown) [MDPV, 3,4-methylenedioxypyrovalerone]
- Estimated pKi at M1R [1]: 5.06
- Effect on mitochondrial activity and cellular membranes [2]: not observed

SMILES: O=C1CCCN1CC#CCN1CCCC1 [oxotremorine, reference compound]
- EC50 [3]: 28.8 nM
- EC80, decrease of forskolin-stimulated cAMP production ([3]; 10 μM forskolin): 130 nM
- EC80, β-arrestin recruitment ([4]; concentration used in antagonist tests): 10000 nM
- EC80, IP1 production [5]: 500 nM

SMILES: CCCCCC(C(=O)c1ccc2c(c1)OCO2)N1CCCC1 (stereo not drawn) [MDPHPP, 3,4-methylenedioxy-α-pyrrolidinoheptaphenone]
- Estimated pKi at M1R [1]: 5.22

SMILES: CCCCC(C(=O)c1ccccc1)N1CCCC1 (stereo not drawn) [α-PHP, α-pyrrolidinohexiophenone]
- Fold increase in M1R affinity from α-PPP ([1]; ratio of Ki values): 121 fold
- Ki ([1]; read-out: Ki at M1Rs, full dose-response competition binding): 1600 nM
- Fold increase in M2R affinity compared to α-PPP ([6]; ratio of Ki values): 302 fold
- Ki [6]: 251 nM
- pKb, inhibition of M2R stimulation by oxotremorine (cAMP) [3]: 6.92 ±0.03
- Functional activity at M2R-cAMP signaling pathway ([3]; maximal effect above forskolin alone): inverse agonist
- Kb ([3]; read-out: Kb, inhibition of M2R stimulation by oxotremorine (cAMP)): 120 nM
- pKb, inhibition of oxotremorine-stimulated β-arrestin recruitment ([4]; EC80 oxotremorine (10 μM)): 6.30 ± 0.12
- Functional activity at M2R-β-arrestin recruitment ([4]; relative to basal signaling): inverse agonist
- pKb, inhibition of M1R-IP1 production caused by oxotremorine ([5]; EC80 oxotremorine (500 nM)): 5.86 ± 0.35
- Functional activity at M1R-inositol phosphate signaling pathway ([5]; maximal effect lower than basal signaling): inverse agonist activity
- Kb ([5]; read-out: Kb, inhibition of M1R-IP1 production caused by oxotremorine, EC80 oxotremorine (500 nM)): 1400 nM and 1380 nM
- Blood concentration, fatal cases ([7]; fatal cases, as high as): ≤ 2860 nM
- Blood concentration, non-fatal case ([7]; male admitted to hospital after inhaling only α-PHP): 1280 nM
- Serum concentration, non-fatal case ([7]; patient admitted to hospital after taking α-PHP): 710 nM
- Fold higher affinity at DAT than α-PPP [8]: 81 fold
- Fold higher affinity at NET than α-PPP [9]: 6 fold

SMILES: CCC(C(=O)c1ccccc1)N1CCCC1 (stereo not drawn) [α-PBP, α-pyrrolidinobutiophenone]
- Displacement of radioligand at M1Rs at highest concentration [1, 13]: less than 50%
- Displacement of radioligand at M2Rs at highest concentration [6]: less than 50%
- Ki ([6]; interpolated): 40000 nM
- Displacement of 1 nM [3H]scopolamine from each of the MR subtypes [10]: < 5%

SMILES: CCCC(C(=O)c1ccccc1)N1CCCC1 (stereo not drawn) [α-PVP, α-pyrrolidinopentiophenone]
- Fold increase in M2R affinity compared to α-PBP ([6]; ratio of Ki values): 49 fold
- Fold increase in M2R affinity compared to α-PPP ([6]; ratio of Ki values): 89 fold
- Ki [6]: 824 nM
- Serum concentration, non-fatal cases ([7]; non-fatal cases, as high as): ≤ 2600 nM
- Concentration, postmortem cases ([7]; postmortem cases, as high as): ≤ 86000 nM
- Patients presenting with tachycardia [11]: 80%

SMILES: CCCCC(C(=O)c1ccc2c(c1)OCO2)N1CCCC1 (stereo not drawn) [MDPHP, 3,4-methylenedioxy-α-pyrrolidinohexiophenone]
- Estimated pKi at M1R [1]: 5.44
- Ki ([1]; read-out: Estimated Ki at M1Rs, estimated from 1 and 10 μM screens): 3630 nM

SMILES: CNC(C)C(=O)c1ccc(Br)cc1 (stereo not shown) [4-bromomethcathinone, reference compound]
- Affinity at M1Rs (initial experiments) [12]: nil affinity

SMILES: CCCCCCC(C(=O)c1ccccc1)N1CCCC1 (stereo not drawn) [α-PV9, α-pyrrolidinooctanophenone, reference compound]
- Effect on mitochondrial activity and cellular membranes [2]: potently decreased mitochondrial activity and severely damaged cellular membranes

SMILES: CC(C(=O)c1ccccc1)N1CCCC1 (stereo not drawn) [α-PPP, α-pyrrolidinopropiophenone]
- Displacement of radioligand at M1Rs at highest concentration [1, 13]: less than 50%
- Displacement of radioligand at M2Rs at highest concentration [6]: less than 50%
- Displacement of 1 nM [3H]scopolamine from each of the MR subtypes [10]: < 5%
- Affinity at M1Rs (initial experiments) [12]: nil affinity

SMILES: CC(C(=O)c1ccc2c(c1)OCO2)N1CCCC1 (stereo not drawn) [MDPPP, 3,4-methylenedioxy-α-pyrrolidinopropiophenone]
- Affinity at M1Rs (initial experiments) [12]: nil affinity
